Activity calls are given as the source filed them. No cut-off for these calls is given here.
Assays:
[1] = species on record: Sus scrofa; assay: Inhibition of vinblastine binding to porcine tubulin preincubated with tubulin followed by vinblastine treatment measured after 2 hrs by immunoblot analysis
[2] = target: Tubulin alpha-1C chain (Homo sapiens) (UniProt Q9BQE3); assay: Binding affinity to tubulin alpha-1C in human A549 cells at 0.15 mM after 4 hrs by HPLC-MS based pull down assay relative to control; format: cell-based
Tubulin alpha-1C chain (Homo sapiens), sequence (Q9BQE3 whole entry, looked up): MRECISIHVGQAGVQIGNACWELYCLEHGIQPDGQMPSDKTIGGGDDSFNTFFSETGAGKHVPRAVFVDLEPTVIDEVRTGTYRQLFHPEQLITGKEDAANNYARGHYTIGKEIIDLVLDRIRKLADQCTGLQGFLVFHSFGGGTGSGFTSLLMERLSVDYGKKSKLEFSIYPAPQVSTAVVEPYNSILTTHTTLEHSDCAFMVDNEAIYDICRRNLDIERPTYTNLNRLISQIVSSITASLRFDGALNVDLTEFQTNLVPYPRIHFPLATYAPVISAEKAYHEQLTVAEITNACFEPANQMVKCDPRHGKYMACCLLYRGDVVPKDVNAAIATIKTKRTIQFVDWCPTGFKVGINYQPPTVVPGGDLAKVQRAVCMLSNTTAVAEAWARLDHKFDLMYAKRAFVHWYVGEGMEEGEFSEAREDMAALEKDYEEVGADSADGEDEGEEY
Procedure, shortened: (§1)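 A549 lysate in NETN buffer (pH 8.0, 0.5% NP-40) incubated with biotinylated probe (0.15 mM final) 4 h at 4 °C, with biotin or control probe as comparators. Streptavidin Dynabeads 1 h at 4 °C, six NETN washes, proteins eluted by boiling in SDS buffer. After trypsin digestion, identification by LC-MS/MS on Q Exactive HF.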

[3] = system: A549; assay: Binding affinity to tubulin beta in human A549 cells at 0.15 mM after 4 hrs by HPLC-MS based pull down assay relative to control; format: cell-based; procedure, shortened: as §1
[4] = species on record: Sus scrofa; assay: Inhibition of vinblastine binding to porcine tubulin treated 2 hrs post colchicine treatment by pull down assay
Procedure, shortened: (§2)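 Porcine neuronal tubulin was preincubated with excess taxol, colchicine, vinblastine or nocodazole for 2 h at 4 °C. Biotinylated probe was then added in NETN buffer, followed by streptavidin Dynabead pull-down for 1 h at 4 °C and six washes. Bound α-tubulin was detected by SDS–PAGE and immunoblot. Three independent experiments.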

[5] = system: A549; assay: Binding affinity to tubulin alpha-3E in human A549 cells at 0.15 mM after 4 hrs by HPLC-MS based pull down assay relative to control; format: cell-based; procedure, shortened: as §1
[6] = system: A549; assay: Binding affinity to tubulin alpha in human A549 cells immunoblot based based pull down assay; format: cell-based
Procedure, shortened: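 A549 lysate in NETN buffer incubated with biotin, biotinylated probe or control probe at 4 °C, then streptavidin Dynabeads 1 h at 4 °C. Beads washed six times, bound proteins run on SDS-PAGE and immunoblotted for α-tubulin.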

[7] = target: T1, RNA-binding protein EWS (Homo sapiens) (UniProt Q01844); assay: Binding affinity to RNA-binding protein EWS in human A549 cells at 0.15 mM after 4 hrs by HPLC-MS based pull down assay relative to control; format: cell-based; procedure, shortened: as §1
T1 sequence (whole entry): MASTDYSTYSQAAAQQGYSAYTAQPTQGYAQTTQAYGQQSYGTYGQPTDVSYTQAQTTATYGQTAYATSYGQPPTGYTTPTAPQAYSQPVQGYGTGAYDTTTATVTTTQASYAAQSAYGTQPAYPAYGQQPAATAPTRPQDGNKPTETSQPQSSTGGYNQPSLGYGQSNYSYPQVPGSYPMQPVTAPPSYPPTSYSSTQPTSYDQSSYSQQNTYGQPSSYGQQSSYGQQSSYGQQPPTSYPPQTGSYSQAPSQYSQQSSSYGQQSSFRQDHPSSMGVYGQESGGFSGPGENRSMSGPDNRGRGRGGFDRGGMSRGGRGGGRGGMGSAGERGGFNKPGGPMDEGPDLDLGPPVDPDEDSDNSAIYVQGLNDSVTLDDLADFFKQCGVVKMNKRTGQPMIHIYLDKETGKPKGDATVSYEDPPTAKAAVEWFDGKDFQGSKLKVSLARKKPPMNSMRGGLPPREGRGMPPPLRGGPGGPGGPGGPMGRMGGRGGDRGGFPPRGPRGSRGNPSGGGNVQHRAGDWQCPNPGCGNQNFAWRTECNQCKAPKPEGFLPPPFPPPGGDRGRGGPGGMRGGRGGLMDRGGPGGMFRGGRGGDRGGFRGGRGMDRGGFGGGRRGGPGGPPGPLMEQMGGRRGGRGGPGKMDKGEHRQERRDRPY

[8] = target: T1, RNA-binding protein EWS (Homo sapiens); assay: Binding affinity to RNA-binding protein EWS isoform 6 in human A549 cells at 0.15 mM after 4 hrs by HPLC-MS based pull down assay relative to control; format: cell-based; procedure, shortened: as §1
[9] = target: Tubulin beta-3 chain (Homo sapiens) (UniProt Q13509); assay: Binding affinity to tubulin beta-3 in human A549 cells at 0.15 mM after 4 hrs by HPLC-MS based pull down assay relative to control; format: cell-based; procedure, shortened: as §1
Tubulin beta-3 chain (Homo sapiens), sequence (Q13509 whole entry): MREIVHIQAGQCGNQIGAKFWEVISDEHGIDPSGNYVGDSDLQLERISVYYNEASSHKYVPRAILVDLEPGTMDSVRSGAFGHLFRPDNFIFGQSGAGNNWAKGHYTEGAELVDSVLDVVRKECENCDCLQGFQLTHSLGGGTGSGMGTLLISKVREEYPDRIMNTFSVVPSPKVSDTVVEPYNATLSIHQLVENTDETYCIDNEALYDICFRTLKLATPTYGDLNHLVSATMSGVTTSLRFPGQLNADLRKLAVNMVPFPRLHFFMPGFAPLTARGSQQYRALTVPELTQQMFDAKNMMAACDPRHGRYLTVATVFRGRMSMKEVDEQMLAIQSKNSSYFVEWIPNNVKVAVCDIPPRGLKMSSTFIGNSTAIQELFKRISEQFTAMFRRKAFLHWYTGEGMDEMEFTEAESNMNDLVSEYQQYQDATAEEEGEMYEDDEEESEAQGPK

[10] = target: Tubulin beta-4B chain (Homo sapiens) (UniProt P68371); assay: Binding affinity to tubulin beta-4B in human A549 cells at 0.15 mM after 4 hrs by HPLC-MS based pull down assay relative to control; format: cell-based; procedure, shortened: as §1
Tubulin beta-4B chain (Homo sapiens), sequence (P68371 whole entry): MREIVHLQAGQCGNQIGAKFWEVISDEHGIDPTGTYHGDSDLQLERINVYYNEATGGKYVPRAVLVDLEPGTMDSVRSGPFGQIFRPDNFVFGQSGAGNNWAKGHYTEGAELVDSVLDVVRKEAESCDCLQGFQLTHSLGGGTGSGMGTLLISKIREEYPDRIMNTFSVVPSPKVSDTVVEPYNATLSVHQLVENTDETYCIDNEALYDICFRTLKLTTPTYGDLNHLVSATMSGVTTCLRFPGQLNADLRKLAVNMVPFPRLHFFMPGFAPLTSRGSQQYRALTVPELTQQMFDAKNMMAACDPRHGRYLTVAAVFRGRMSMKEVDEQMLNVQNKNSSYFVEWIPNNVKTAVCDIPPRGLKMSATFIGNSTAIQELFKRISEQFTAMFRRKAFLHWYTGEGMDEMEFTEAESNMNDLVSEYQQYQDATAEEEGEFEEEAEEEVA

[11] = species on record: Sus scrofa; assay: Inhibition of taxol binding to porcine tubulin preincubated with tubulin followed by taxol treatment measured after 2 hrs by immunoblot analysis
[12] = species on record: Sus scrofa; assay: Binding affinity to porcine tubulin after overnight incubation by streptavidin pull down assay
Procedure, shortened: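 Purified porcine neuronal tubulin incubated with biotin, biotinylated probe or control probe in NETN buffer at 4 °C. Streptavidin Dynabeads 1 h at 4 °C, six washes, then SDS-PAGE and α-tubulin immunoblot.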

[13] = target: Serine/arginine-rich splicing factor 9 (Homo sapiens) (UniProt Q13242); assay: Binding affinity to serine/arginine-rich-splicing factor 9 in human A549 cells at 0.15 mM after 4 hrs by HPLC-MS based pull down assay relative to control; format: cell-based; procedure, shortened: as §1
Serine/arginine-rich splicing factor 9 (Homo sapiens), sequence (Q13242 whole entry): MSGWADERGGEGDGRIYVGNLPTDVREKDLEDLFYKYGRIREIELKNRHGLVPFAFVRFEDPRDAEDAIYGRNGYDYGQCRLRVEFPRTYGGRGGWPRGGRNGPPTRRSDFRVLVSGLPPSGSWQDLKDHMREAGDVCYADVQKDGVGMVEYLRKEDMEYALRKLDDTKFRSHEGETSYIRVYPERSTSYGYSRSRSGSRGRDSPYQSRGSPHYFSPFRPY

[14] = species on record: Sus scrofa; assay: Inhibition of taxol binding to porcine tubulin treated 2 hrs post colchicine treatment by pull down assay; procedure, shortened: as §2
[15] = target: T2, ATP-dependent RNA helicase DDX1 (Homo sapiens) (UniProt Q92499); assay: Binding affinity to DDX1 in human A549 cells at 0.15 mM after 4 hrs by HPLC-MS based pull down assay relative to control; format: cell-based; procedure, shortened: as §1
T2 sequence (whole entry): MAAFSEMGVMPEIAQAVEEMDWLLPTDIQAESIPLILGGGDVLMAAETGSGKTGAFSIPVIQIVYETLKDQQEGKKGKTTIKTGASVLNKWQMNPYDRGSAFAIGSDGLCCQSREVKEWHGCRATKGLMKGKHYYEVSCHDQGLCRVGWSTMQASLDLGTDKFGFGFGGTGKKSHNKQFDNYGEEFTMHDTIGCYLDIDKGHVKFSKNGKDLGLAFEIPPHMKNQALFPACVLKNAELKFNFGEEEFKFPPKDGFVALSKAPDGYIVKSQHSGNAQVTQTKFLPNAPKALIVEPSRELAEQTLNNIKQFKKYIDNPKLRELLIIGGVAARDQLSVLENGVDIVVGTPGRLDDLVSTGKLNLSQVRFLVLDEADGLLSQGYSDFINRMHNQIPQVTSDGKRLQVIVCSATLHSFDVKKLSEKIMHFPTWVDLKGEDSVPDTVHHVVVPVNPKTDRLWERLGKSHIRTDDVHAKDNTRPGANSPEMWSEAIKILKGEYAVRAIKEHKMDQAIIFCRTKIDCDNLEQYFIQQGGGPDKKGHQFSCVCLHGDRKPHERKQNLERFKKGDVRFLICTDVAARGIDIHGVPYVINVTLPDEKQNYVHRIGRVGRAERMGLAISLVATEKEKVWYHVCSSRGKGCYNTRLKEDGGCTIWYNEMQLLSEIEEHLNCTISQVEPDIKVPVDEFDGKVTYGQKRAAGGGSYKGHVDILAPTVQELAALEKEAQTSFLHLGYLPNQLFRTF

[16] = target: Probable ATP-dependent RNA helicase DDX17 (Homo sapiens) (UniProt Q92841); assay: Binding affinity to DDX17 in human A549 cells at 0.15 mM after 4 hrs by HPLC-MS based pull down assay relative to control; format: cell-based; procedure, shortened: as §1
Probable ATP-dependent RNA helicase DDX17 (Homo sapiens), sequence (Q92841 whole entry): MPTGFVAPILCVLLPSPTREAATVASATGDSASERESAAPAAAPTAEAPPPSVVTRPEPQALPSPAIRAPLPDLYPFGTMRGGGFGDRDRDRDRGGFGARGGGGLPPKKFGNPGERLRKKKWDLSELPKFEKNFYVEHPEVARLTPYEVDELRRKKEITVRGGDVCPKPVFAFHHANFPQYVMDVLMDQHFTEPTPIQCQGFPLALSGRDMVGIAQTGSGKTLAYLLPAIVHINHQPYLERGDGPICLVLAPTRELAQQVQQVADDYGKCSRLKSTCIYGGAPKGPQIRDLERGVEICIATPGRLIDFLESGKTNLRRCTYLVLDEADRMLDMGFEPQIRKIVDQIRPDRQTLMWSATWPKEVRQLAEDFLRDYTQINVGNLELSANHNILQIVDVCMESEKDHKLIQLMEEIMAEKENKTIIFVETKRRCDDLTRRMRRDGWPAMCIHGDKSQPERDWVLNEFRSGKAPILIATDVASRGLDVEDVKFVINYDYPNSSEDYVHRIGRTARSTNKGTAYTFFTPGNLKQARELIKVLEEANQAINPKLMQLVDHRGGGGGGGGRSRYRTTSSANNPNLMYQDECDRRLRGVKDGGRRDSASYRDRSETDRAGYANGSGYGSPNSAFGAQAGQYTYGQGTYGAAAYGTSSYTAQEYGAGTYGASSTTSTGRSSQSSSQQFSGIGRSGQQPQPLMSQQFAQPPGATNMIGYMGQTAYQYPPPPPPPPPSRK

inhibition [1]: Active | Activity [2]: 16.6% | inhibition [4]: Active | Activity [7]: 55.8% | Activity [8]: 40.5% | Activity [9]: 16.7% | Activity [10]: 34.2% | inhibition [11]: inactive | Activity [12]: Active | Activity [13]: 63.8% | inhibition [14]: inactive | Activity [15]: 38.8% | Activity [16]: 52.8%
Structure (SMILES): Cc1cc2c(=O)[nH]c(CSC(=S)N(CCCNC(=O)CCCC[C@@H]3SC[C@@H]4NC(=O)N[C@@H]43)Cc3ccc(C#N)cc3)nc2s1
Activity [3]: 35.7% | Activity [5]: 15.3% | Activity [6]: Active

— ChEMBL document CHEMBL4152279, “Synthesis, cytotoxic evaluation and target identification of thieno[2,3-d]pyrimidine derivatives with a dithiocarbamate side chain at C2 position” (Eur J Med Chem, 2018)
